From ChEMBL document CHEMBL3232919, “Imidazol-1-ylethylindazole voltage-gated sodium channel ligands are neuroprotective during optic neuritis in a mouse model of multiple sclerosis” (J Med Chem, 2014)
Activity calls are given as the source filed them. The calls are words filed in the database; no cut-off is given here.

Tests used:
Rattus norvegicus [1] = species on record: Rattus norvegicus; assay: Neuroprotective activity in oxygen/glucose deprivation-induced Wistar rat hippocampal slice assessed as inhibition of cell death by measuring ATP level at 50 uM; assay type: functional
[2] = Metabolic stability in rat liver microsomes assessed as drug turnover at 1 uM at 40 mins by LC-MS/MS analysis; assay type: ADME; conditions: read-out: Drug metabolism
Method in brief: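 Compound at 1 μM was incubated (n=2) with pooled rat liver microsomes (0.25 mg protein/ml) at 37°C for 0 and 40 min. Reactions were stopped with acetonitrile containing an internal standard, and parent disappearance was measured by LC-MS/MS. Percentage turnover was taken from peak heights relative to the zero-time samples.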

[3] = Displacement of [3H]sipatrigine from Wistar rat brain synaptosomes voltage-gated sodium channel by liquid scintillation counting; assay type: subcellular
Rattus norvegicus [4] = species on record: Rattus norvegicus; conditions: Wistar, 1 uM
Rattus norvegicus [5] = species on record: Rattus norvegicus; assay: Neuroprotective activity in oxygen/glucose deprivation-induced Wistar rat hippocampal slice assessed as inhibition of cell death by measuring ATP level; assay type: functional
[6] = target: T1, Sodium channel protein type 5 subunit alpha (Homo sapiens, UniProt Q14524); assay: Inhibition of human Nav1.5 assessed as inactivated-state block by patch-clamp electrophysiology/cell based assay
Method in brief: (§1)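 Automated parallel patch clamp (PatchXpress 7000A) on human Nav isoforms, room temperature. Compound tested at 0.1, 0.3, 1, 3, 10, 30 and 100 μM, two to four cells per concentration, 5 min exposure each. Use-dependence on Nav1.1 and Nav1.8/β3 by double pulse protocol: holding -80 mV, prepulse -120 mV, then pulse 1 to 0 mV for 200 ms.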

[7] = target: T2, Sodium channel protein type 8 subunit alpha (Homo sapiens, UniProt Q9UQD0); assay: Inhibition of human Nav1.6 assessed as 10 Hz block by patch-clamp electrophysiology/cell based assay
Method in brief: (§2)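 Automated parallel patch clamp on cells expressing human Nav isoforms (hNav1.1 to hNav1.8/β3), at room temperature. Compounds were tested at 0.1, 0.3, 1, 3, 10, 30 and 100 μM. Each exposure lasted 5 min, with two to four cells per concentration.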

[8] = target: T3, Sodium channel protein type 2 subunit alpha (Homo sapiens, UniProt Q99250); assay: Inhibition of human Nav1.2 assessed as 10 Hz block by patch-clamp electrophysiology/cell based assay
[9] = target: T2, Sodium channel protein type 8 subunit alpha; assay: Inhibition of human Nav1.6 assessed as inactivated-state block by patch-clamp electrophysiology/cell based assay; method in brief: as §2
[10] = target: T4, Sodium channel protein type 4 subunit alpha (Homo sapiens, UniProt P35499); assay: Inhibition of human Nav1.4 assessed as inactivated-state block by patch-clamp electrophysiology/cell based assay; method in brief: as §1
[11] = target: T5, Sodium channel protein type 9 subunit alpha (Homo sapiens, UniProt Q15858); assay: Inhibition of human Nav1.7 assessed as tonic block by patch-clamp electrophysiology/cell based assay
[12] = target: T6, Sodium channel protein type 10 subunit alpha (Homo sapiens, UniProt Q9Y5Y9); assay: Inhibition of human Nav1.8 assessed as inactivated-state block using double pulse protocol by patch-clamp electrophysiology/cell based assay; method in brief: as §1
[13] = target: T7, Sodium channel protein type 1 subunit alpha (Homo sapiens, UniProt P35498); assay: Inhibition of human Nav1.1 assessed as tonic block using double pulse protocol by patch-clamp electrophysiology/cell based assay; method in brief: as §1
[14] = target: T7, Sodium channel protein type 1 subunit alpha; assay: Inhibition of human Nav1.1 assessed as inactivated-state block using double pulse protocol by patch-clamp electrophysiology/cell based assay; method in brief: as §1
[15] = target: T8, Sodium channel protein type 3 subunit alpha (Homo sapiens, UniProt Q9NY46); assay: Inhibition of human Nav1.3 assessed as 10 Hz block by patch-clamp electrophysiology/cell based assay
Method in brief: (§3)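 Automated parallel patch-clamp (PatchXpress 7000A) on cells expressing human Nav1.3, run at room temperature. Compounds were tested at 0.1, 0.3, 1, 3, 10, 30 and 100 μM, each in two to four cells, with 5 min exposure per concentration.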

[16] = target: T6, Sodium channel protein type 10 subunit alpha; assay: Inhibition of human Nav1.8 assessed as tonic block using double pulse protocol by patch-clamp electrophysiology/cell based assay; method in brief: as §1
[17] = target: T8, Sodium channel protein type 3 subunit alpha; assay: Inhibition of human Nav1.3 assessed as tonic block by patch-clamp electrophysiology/cell based assay; method in brief: as §3
[18] = target: T8, Sodium channel protein type 3 subunit alpha; assay: Inhibition of human Nav1.3 assessed as inactivated-state block by patch-clamp electrophysiology/cell based assay; method in brief: as §3
[19] = target: T3, Sodium channel protein type 2 subunit alpha; assay: Inhibition of human Nav1.2 assessed as inactivated-state block by patch-clamp electrophysiology/cell based assay
[20] = target: T1, Sodium channel protein type 5 subunit alpha; assay: Inhibition of human Nav1.5 assessed as 10 Hz block by patch-clamp electrophysiology/cell based assay; method in brief: as §1
[21] = target: T2, Sodium channel protein type 8 subunit alpha; assay: Inhibition of human Nav1.6 assessed as tonic block by patch-clamp electrophysiology/cell based assay; method in brief: as §2
[22] = target: T5, Sodium channel protein type 9 subunit alpha; assay: Inhibition of human Nav1.7 assessed as 10 Hz block by patch-clamp electrophysiology/cell based assay
[23] = target: T4, Sodium channel protein type 4 subunit alpha; assay: Inhibition of human Nav1.4 assessed as tonic block by patch-clamp electrophysiology/cell based assay; method in brief: as §1
[24] = target: T1, Sodium channel protein type 5 subunit alpha; assay: Inhibition of human Nav1.5 assessed as tonic block by patch-clamp electrophysiology/cell based assay; method in brief: as §1
[25] = target: T6, Sodium channel protein type 10 subunit alpha; assay: Inhibition of human Nav1.8 assessed as 10 Hz block using double pulse protocol by patch-clamp electrophysiology/cell based assay; method in brief: as §1
[26] = target: T5, Sodium channel protein type 9 subunit alpha; assay: Inhibition of human Nav1.7 assessed as inactivated-state block by patch-clamp electrophysiology/cell based assay
[27] = target: T3, Sodium channel protein type 2 subunit alpha; assay: Inhibition of human Nav1.2 assessed as tonic block by patch-clamp electrophysiology/cell based assay
[28] = target: T7, Sodium channel protein type 1 subunit alpha; assay: Inhibition of human Nav1.1 assessed as 10 Hz block using double pulse protocol by patch-clamp electrophysiology/cell based assay; method in brief: as §1
[29] = target: T4, Sodium channel protein type 4 subunit alpha; assay: Inhibition of human Nav1.4 assessed as 10 Hz block by patch-clamp electrophysiology/cell based assay; method in brief: as §1
Mus musculus [30] = assay: Neuroprotective activity in C57BL/6-Cg-Tg(Thy1-CFP)23Jrs.Tg(Tcra2D2, Tcrb2D2)1Kuch/J transgenic mouse optic neuritis model assessed as increase in ganglion cell survival at 5 mg/kg, ip; assay type: functional, organism-based; design: dose 5 mg/kg
Mus musculus [31] = assay: Toxicity in mouse assessed as motor coordination at 5 to 50 mg/kg, ip from day -1 to day 2 by RotaRod assay; assay type: organism-based; design: dose 5-50 mg/kg, route intraperitoneal; conditions: in vivo
Mus musculus [32] = assay: Immunosuppressive activity in […] oxazolone-induced ABH mouse assessed as effect on cell proliferation response in draining lymph node at 5 to 50 mg/kg, ip from day -1 to day 2 by local lymph node assay; assay type: functional, organism-based
Mus musculus [33] = assay: Neuroprotective activity in C57BL/6-Cg-Tg(Thy1-CFP)23Jrs.Tg(Tcra2D2, Tcrb2D2)1Kuch/J transgenic mouse optic neuritis model assessed as reduction in retinal loss measured as number of cells at 5 mg/kg, ip (reference value: 914 +/- 89 cells); assay type: functional; conditions: route intraperitoneal
Rattus norvegicus [34] = species on record: Rattus norvegicus; assay: Neuroprotective activity in oxygen/glucose deprivation-induced Wistar rat hippocampal slice assessed as inhibition of cell death by measuring ATP level at 30 uM normalized to tetrodotoxin; assay type: functional
Rattus norvegicus [35] = species on record: Rattus norvegicus; assay: Neuroprotective activity in oxygen/glucose deprivation-induced Wistar rat hippocampal slice assessed as inhibition of cell death by measuring ATP level at 3 uM; assay type: functional

T4 sequence (P35499 whole entry): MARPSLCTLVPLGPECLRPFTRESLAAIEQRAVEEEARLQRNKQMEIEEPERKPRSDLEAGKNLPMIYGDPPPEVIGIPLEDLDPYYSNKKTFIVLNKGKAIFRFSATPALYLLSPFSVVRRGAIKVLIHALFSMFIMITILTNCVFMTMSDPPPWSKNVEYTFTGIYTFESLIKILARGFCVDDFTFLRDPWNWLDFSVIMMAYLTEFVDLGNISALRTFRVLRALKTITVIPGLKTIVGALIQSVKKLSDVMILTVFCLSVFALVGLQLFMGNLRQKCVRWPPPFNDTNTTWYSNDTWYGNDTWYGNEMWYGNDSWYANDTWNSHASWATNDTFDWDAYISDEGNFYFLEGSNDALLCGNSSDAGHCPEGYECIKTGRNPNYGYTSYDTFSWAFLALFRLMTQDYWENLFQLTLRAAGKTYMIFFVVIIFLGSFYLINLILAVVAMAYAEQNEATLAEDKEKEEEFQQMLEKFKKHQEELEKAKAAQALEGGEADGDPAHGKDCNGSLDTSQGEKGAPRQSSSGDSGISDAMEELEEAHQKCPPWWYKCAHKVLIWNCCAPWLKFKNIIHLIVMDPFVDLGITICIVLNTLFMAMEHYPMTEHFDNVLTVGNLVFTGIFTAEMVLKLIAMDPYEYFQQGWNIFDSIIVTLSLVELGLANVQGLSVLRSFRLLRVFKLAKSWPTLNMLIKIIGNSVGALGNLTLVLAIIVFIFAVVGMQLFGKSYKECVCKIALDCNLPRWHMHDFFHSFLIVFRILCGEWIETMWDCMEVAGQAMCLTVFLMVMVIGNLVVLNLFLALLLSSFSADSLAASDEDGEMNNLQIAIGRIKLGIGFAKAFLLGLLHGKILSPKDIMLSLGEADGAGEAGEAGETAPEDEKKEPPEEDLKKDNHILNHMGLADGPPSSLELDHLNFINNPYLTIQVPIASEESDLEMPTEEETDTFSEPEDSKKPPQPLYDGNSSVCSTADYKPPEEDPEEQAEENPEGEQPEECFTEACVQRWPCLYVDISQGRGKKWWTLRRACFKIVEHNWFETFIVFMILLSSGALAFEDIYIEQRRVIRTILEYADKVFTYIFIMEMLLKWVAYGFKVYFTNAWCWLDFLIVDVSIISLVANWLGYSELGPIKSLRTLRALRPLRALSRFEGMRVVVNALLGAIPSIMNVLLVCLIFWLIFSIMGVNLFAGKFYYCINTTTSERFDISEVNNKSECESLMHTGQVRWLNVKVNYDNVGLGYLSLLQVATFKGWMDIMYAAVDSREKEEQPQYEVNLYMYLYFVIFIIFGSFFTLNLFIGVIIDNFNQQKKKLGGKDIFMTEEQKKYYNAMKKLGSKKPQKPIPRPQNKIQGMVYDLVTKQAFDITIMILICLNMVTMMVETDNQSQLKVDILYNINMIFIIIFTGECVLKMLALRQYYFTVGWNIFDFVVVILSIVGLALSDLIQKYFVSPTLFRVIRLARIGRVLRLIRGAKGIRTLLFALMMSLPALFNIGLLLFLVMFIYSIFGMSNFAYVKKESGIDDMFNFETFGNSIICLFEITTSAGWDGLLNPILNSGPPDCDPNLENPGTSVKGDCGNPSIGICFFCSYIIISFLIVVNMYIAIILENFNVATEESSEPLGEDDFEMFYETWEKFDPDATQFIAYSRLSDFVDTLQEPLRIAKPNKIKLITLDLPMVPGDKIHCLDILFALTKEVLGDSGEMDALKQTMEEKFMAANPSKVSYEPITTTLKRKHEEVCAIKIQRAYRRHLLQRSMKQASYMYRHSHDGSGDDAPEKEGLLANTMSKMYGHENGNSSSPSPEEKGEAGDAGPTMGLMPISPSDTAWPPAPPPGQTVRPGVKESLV
T6 sequence (Q9Y5Y9 whole entry): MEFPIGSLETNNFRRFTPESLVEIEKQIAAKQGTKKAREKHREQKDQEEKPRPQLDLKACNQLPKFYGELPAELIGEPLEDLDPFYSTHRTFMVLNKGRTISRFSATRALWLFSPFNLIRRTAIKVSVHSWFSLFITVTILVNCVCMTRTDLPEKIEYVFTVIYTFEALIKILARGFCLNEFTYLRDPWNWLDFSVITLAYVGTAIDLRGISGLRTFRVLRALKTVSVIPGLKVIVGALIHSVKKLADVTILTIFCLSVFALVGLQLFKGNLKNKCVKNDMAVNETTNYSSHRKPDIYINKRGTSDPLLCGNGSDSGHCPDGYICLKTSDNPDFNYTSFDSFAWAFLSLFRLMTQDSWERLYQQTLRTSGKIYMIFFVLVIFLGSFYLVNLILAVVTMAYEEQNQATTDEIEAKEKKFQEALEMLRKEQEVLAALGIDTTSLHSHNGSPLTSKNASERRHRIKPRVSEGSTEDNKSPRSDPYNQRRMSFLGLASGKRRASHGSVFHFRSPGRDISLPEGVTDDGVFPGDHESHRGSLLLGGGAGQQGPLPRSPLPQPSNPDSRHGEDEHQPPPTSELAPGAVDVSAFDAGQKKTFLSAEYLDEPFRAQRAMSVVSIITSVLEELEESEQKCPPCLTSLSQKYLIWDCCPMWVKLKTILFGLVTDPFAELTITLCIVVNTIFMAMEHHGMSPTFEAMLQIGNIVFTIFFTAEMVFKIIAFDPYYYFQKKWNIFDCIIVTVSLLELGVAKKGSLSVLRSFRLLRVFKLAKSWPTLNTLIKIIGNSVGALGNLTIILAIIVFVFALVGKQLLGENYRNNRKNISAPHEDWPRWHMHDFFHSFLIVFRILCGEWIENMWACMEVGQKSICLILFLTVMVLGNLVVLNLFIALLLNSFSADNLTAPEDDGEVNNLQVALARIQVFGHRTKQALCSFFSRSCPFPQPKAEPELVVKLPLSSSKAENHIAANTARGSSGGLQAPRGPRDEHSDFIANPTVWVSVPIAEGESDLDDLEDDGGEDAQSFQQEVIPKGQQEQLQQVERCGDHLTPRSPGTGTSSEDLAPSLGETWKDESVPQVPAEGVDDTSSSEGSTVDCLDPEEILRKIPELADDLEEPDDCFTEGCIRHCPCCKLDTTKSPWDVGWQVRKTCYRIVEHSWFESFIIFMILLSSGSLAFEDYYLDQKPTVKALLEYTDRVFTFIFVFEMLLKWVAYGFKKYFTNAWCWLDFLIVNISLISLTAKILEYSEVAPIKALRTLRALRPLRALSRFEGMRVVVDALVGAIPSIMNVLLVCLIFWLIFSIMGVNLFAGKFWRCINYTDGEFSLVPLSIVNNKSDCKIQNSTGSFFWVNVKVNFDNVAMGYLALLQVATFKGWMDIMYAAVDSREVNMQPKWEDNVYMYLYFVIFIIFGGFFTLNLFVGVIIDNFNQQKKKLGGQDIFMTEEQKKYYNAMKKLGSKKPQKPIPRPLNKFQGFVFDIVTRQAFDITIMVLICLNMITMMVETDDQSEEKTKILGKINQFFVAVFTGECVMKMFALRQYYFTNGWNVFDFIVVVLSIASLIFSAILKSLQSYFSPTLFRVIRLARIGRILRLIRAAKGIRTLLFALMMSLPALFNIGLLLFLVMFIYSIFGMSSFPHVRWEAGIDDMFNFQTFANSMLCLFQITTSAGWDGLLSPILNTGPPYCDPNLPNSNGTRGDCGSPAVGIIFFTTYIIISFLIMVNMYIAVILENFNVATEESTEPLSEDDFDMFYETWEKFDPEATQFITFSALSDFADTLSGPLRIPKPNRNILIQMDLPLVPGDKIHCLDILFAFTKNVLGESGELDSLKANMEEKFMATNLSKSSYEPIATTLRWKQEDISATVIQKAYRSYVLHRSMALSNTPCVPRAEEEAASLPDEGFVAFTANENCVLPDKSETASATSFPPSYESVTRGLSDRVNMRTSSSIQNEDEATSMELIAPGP

SMILES: CC(=O)Nc1ccc(S(=O)(=O)NCc2noc(-c3c4ccccc4nn3CCn3ccnc3)n2)cc1
- inhibition at 50 µM (Rattus norvegicus [1]): 25%
- metabolised at 40 min, 1 µM [2]: 54%
- IC50 [3]: 17 µM

SMILES: CC(C)(C)OC(=O)NCc1noc(-c2c3ccccc3nn2CCn2ccnc2)n1
- inhibition at 50 µM (Rattus norvegicus [1]): 35%
- metabolised at 40 min, 1 µM [2]: 70%
- IC50 [3]: 15.5 µM

SMILES: NC1=N[C@H](O)[C@H]2[C@H]3O[C@]4(O)O[C@@H]([C@@H](O)[C@@]2(N1)[C@@H]4O)[C@]3(O)CO
- inhibition (Rattus norvegicus [4]): 100%

SMILES: O=S(=O)(NCc1noc(-c2c3ccccc3nn2CCn2ccnc2)n1)c1ccccc1
- inhibition at 50 µM (Rattus norvegicus [1]): 38%
- EC50 (Rattus norvegicus [5]): 29.5 µM
- metabolised at 40 min, 1 µM [2]: 97%
- IC50 [3]: 1.7 µM

SMILES: O=C(NCc1noc(-c2c3ccccc3nn2CCn2ccnc2)n1)c1cccc(OC(F)(F)F)c1
- IC50 [6]: 0.92 µM
- inhibition at 50 µM (Rattus norvegicus [1]): 78%
- IC50 [7]: 32.2 µM
- IC50 [8]: 24.1 µM
- IC50 [9]: 3.32 µM
- IC50 [10]: 4.58 µM
- IC50 [11]: 5.64 µM
- IC50 [12]: 3.77 µM
- IC50 [13]: 15.3 µM
- IC50 [14]: 2.55 µM
- IC50 [15]: 97 µM
- IC50 [16]: 6.34 µM
- IC50 [17]: > 100 µM
- IC50 [18]: 4.76 µM
- IC50 [19]: 3.54 µM
- IC50 [20]: 14.8 µM
- IC50 [21]: > 100 µM
- IC50 [22]: 4.82 µM
- IC50 [23]: 18.3 µM
- IC50 [24]: 36 µM
- IC50 [25]: 5.66 µM
- IC50 [26]: 3.02 µM
- IC50 [27]: 65 µM
- IC50 [28]: 8.54 µM
- IC50 [29]: 10.5 µM

SMILES: NCc1noc(-c2nn(Cc3ccccc3)c3ccccc23)n1
- EC50 (Rattus norvegicus [5]): 35 µM

SMILES: O=C(NCc1noc(-c2nn(CCn3ccnc3)c3ccccc23)n1)c1cccc(OC(F)(F)F)c1
- inhibition at 50 µM (Rattus norvegicus [1]): 37%
- metabolised at 40 min, 1 µM [2]: 78%
- IC50 [3]: 1.5 µM

SMILES: NCc1noc(-c2c3ccccc3nn2CCn2ccnc2)n1
- inhibition at 50 µM (Rattus norvegicus [1]): 8%
- metabolised at 40 min, 1 µM [2]: 57%
- IC50 [3]: 14 µM

SMILES: COc1cccc(C(=O)NCc2noc(-c3c4ccccc4nn3CCn3ccnc3)n2)c1OC
- inhibition at 50 µM (Rattus norvegicus [1]): 88%
- EC50 (Rattus norvegicus [5]): 12.3 µM
- IC50 [3]: 5.8 µM

SMILES: NCc1noc(-c2nn(CCn3ccnc3)c3ccccc23)n1
- inhibition at 50 µM (Rattus norvegicus [1]): -2%
- IC50 [3]: 148 µM

SMILES: COc1ccc(C(=O)NCc2noc(-c3nn(CCn4ccnc4)c4ccccc34)n2)c(OC)c1OC
- inhibition at 50 µM (Rattus norvegicus [1]): 37%
- IC50 [3]: 5.3 µM

SMILES: O=S(=O)(NCc1noc(-c2nn(CCn3ccnc3)c3ccccc23)n1)c1ccc(Cl)cc1
- inhibition at 50 µM (Rattus norvegicus [1]): 21%
- IC50 [3]: 10 µM

SMILES: CC(=O)Nc1ccc(C(=O)NCc2noc(-c3c4ccccc4nn3CCn3ccnc3)n2)cc1
- inhibition at 50 µM (Rattus norvegicus [1]): -14%
- metabolised at 40 min, 1 µM [2]: 45%
- IC50 [3]: 59 µM

SMILES: O=C(NCc1noc(-c2nn(CCn3ccnc3)c3ccccc23)n1)c1ccccc1
- IC50 [6]: 19 µM
- inhibition at 50 µM (Rattus norvegicus [1]): 47%
- IC50 [7]: > 100 µM
- IC50 [9]: 24 µM
- IC50 [10]: 24 µM
- metabolised at 40 min, 1 µM [2]: 47%
- IC50 [13]: > 100 µM
- IC50 [14]: 21 µM
- IC50 [15]: > 100 µM
- Activity (Mus musculus [30]): Active
- Activity (Mus musculus [31]): Non-toxic
- IC50 [17]: > 100 µM
- IC50 [18]: 22 µM
- IC50 [21]: > 100 µM
- IC50 [23]: > 100 µM
- IC50 [24]: > 100 µM
- inhibition (Mus musculus [32]): inactive
- IC50 [28]: > 100 µM
- IC50 [29]: 56 µM
- IC50 [3]: 13 µM
- Activity (Mus musculus [33]): 1298 /mm2

SMILES: Cc1cccc(C(=O)NCc2noc(-c3c4ccccc4nn3CCn3ccnc3)n2)c1
- inhibition at 50 µM (Rattus norvegicus [1]): 41%
- IC50 [3]: 2.5 µM

SMILES: CC(C)(C)OC(=O)NCc1noc(-c2nn(-c3ccccn3)c3ccccc23)n1
- inhibition at 50 µM (Rattus norvegicus [1]): 18%
- IC50 [3]: 74 µM

SMILES: CC(C)(C)OC(=O)NCc1noc(-c2nn(Cc3ccc(-n4cccn4)cc3)c3ccccc23)n1
- inhibition at 50 µM (Rattus norvegicus [1]): 20%
- IC50 [3]: 617 µM

SMILES: O=C(NCc1noc(-c2c3ccccc3nn2CCn2ccnc2)n1)c1ccc(OC(F)(F)F)cc1
- inhibition at 50 µM (Rattus norvegicus [1]): 31%
- IC50 [3]: 0.7 µM

SMILES: NCc1noc(-c2c3ccccc3nn2Cc2ccccn2)n1
- inhibition at 50 µM (Rattus norvegicus [1]): 25%
- IC50 [3]: > 10000 µM

SMILES: Nc1nnc(-c2cccc(Cl)c2Cl)c(N)n1 [LAMOTRIGINE]
- inhibition (INH) (Rattus norvegicus [34]): 33%

SMILES: CN1CCN(c2ncc(-c3cc(Cl)cc(Cl)c3Cl)c(N)n2)CC1 [SIPATRIGINE]
- inhibition at 3 µM (Rattus norvegicus [35]): 93%
